Experimental data from PubChem BioAssay AID743238 (Broad Institute, 2013).
“And” between values parts separate entries of the source, which are not always exact repeats. Equal values may be shown once. Among all 360,000 compounds or so, about 200 (0.056%) were called active. Only a selection was taken, and actives are over-represented in it overall. A number with no mark means an inactive call.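 The calls were made as follows: active = mean normalized replicate activation at least 10% and every replicate at or above 10%; inconclusive = only one of the two criteria met; inactive = mean below 10% and not all replicates reach 10%.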

Experiment: activators of inactive X chromosome reactivation, primary screen, imaging, XiGFP fibroblasts, GFP high-content imaging, set 2 (AID 743238);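 also: 0% = median of on-plate neutral control wells and 100% = ellipticine 6 µM median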
Details: XiGFP mouse fibroblasts, % GFP-positive cells imaging, 3 d; at 7.58 µM; stronger effect = higher value; cells co-treated with 5-aza-dC sensitizer; scaled so ellipticine positive control = 100%
How it was run: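 assay system = SV40-immortalized XiGFP fibroblast cells, line 68-5-11 | buffer or medium = DMEM plus 5-aza-dC sensitizer | doses = single-point pinned compound dosing | times = 3-day compound exposure, then 15 min fixation at room temperature | benchmarks = positive control ellipticine, 6 µM final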

| SMILES | activation |
| --- | --- |
| OC[C@@H]1[C@@H](c2ccccc2)C2(CN(Cc3cccc(F)c3)C2)N1CC1CCCC1 | -0.0685% |
| C[C@@H]1CN([C@@H](C)CO)C(=O)Cc2cc(NC(=O)C3CC3)ccc2O[C@H]1CN(C)C(=O)NC1CCCCC1 | -0.834% |
| C[C@@H]1CCCCO[C@@H](CN(C)C(=O)CCCN(C)C)[C@@H](C)CN([C@H](C)CO)C(=O)c2cc(NC(=O)Nc3ccc(F)cc3)ccc2O1 | 0.229% |
| C[C@@H]1CN([C@H](C)CO)C(=O)Cc2cc(NC(=O)Nc3ccc4c(c3)OCO4)ccc2O[C@@H]1CN(C)C(=O)Nc1ccccc1 | -0.384% |
| CNc1cncc(-c2cccc(C(=O)N3CCOCC3)c2)n1 | 0.023% |
| O=C(Nc1cc(F)ccc1F)N[C@H]1CC[C@H](CCn2cc(C3CCCC3)nn2)O[C@@H]1CO | 0.418% |
| CN1C(=O)c2cc(NC(=O)c3cccc(F)c3)ccc2OC[C@@H]2O[C@@H](CC(=O)NCC3CCCCC3)CC[C@H]21 | -0.045% and -0.023% |
| C[C@H](CO)N1C[C@H](C)[C@@H](CN(C)Cc2cccnc2)Oc2ncc(/C=C/c3ccccc3)cc2C1=O | -0.672% |
| C[C@@H]1CCCCO[C@H](CN(C)Cc2ccc3c(c2)OCO3)[C@H](C)CN([C@@H](C)CO)C(=O)c2cc(NS(=O)(=O)c3cccs3)ccc2O1 | -0.019% |
| CC(C)NC(=O)N1[C@H](CO)[C@@H]2c3ccccc3N(C(=O)Nc3cccc(Cl)c3)C[C@@H]21 | 0.198% |
| C=C(C)C[C@H]1CCn2cc(nn2)COCCNC1=O | 0.348% |
| CCC(=O)Nc1ccc2c(c1)C(=O)N(C)C[C@H](OC)[C@H](C)CN(C(=O)c1ccccc1F)[C@@H](C)CO2 | 0.375% |
| N#C[C@@H]1[C@H](c2ccccc2-c2ccccc2F)[C@@H](CO)N1C(=O)C1CCOCC1 | 0.163% |
| C[C@@H]1CC=CC[C@@H](c2ccccc2)NC(=O)[C@@H](Cc2ccccc2)N(C)C(=O)c2ccccc2O1 (mixture of isomers) | 0.0795% |
| COc1ccccc1C(=O)N/C(=C/c1ccc2c(c1)OCO2)C(=O)Nc1cccc(C(=O)O)c1 | 0.184% |
| O=C(C[C@@H]1C=C[C@H](NC(=O)Nc2ccccc2F)[C@H](CO)O1)NCc1ccc(F)cc1 | 0.215% |
| CN(C)CC(=O)N[C@@H]1CC[C@H](CC(=O)O)O[C@H]1CO | -0.0755% |
| CCS(=O)(=O)N1CC2(CN(C(=O)c3ccc(F)cc3)[C@@H](CO)c3c2c2ccc(OC)cc2n3C)C1 | 0.267% |
| O=C(C[C@@H]1CC[C@@H](NC(=O)C2CCOCC2)[C@H](CO)O1)NCC1CC1 | -0.115% |
| CCC(=O)N1CC(=O)N2[C@@H](CO)[C@@H](c3ccc(C#CC4CCCC4)cc3)[C@@H]2C1 | -0.0225% |
| COCC#Cc1ccc([C@@H]2[C@@H](CO)N3C(=O)CN(C(=O)Nc4cc(F)ccc4F)C[C@@H]23)cc1 | 0.227% |

| SMILES | activation |
| --- | --- |
| C[C@H](CO)N1C[C@H](C)[C@H](CN(C)Cc2ccncc2)Oc2ccc(NS(=O)(=O)c3cn(C)cn3)cc2C1=O | -0.119% |
| Cc1ccc(S(=O)(=O)N2C[C@H](O)COC[C@@H]3O[C@H](CC(=O)N[C@H]4CCN(Cc5ccccc5)C4)CC[C@H]32)cc1 | 0.108% |
| Cc1ccc(S(=O)(=O)N(C)C[C@@H]2Oc3c(NC(=O)Nc4c(C)noc4C)cccc3C(=O)N([C@@H](C)CO)C[C@@H]2C)cc1 | -0.145% |
| O=C(CC1CC1)N1[C@@H](CO)[C@H](c2ccccc2)C12CN(Cc1cccnc1)C2 | 0.0215% |
| Cc1ccccc1-c1ccc([C@H]2[C@@H](CO)N3C(=O)CN(C(=O)c4cccnc4)C[C@@H]23)cc1 | 0.209% |
| Cc1noc(C)c1NC(=O)Nc1ccc2c(c1)C(=O)N([C@H](C)CO)C[C@H](C)[C@H](CN(C)S(=O)(=O)c1cccs1)O2 | 0.0715% |
| COCC(=O)Nc1ccc2c(c1)C(=O)N(C)[C@@H]1CC[C@H](CC(=O)NCC3CC3)O[C@H]1CO2 | 0.286% |
| COc1ccc(NC(=O)Nc2ccc3c(c2)CC(=O)N([C@@H](C)CO)C[C@@H](C)[C@H](CN(C)C(=O)NC2CCCCC2)O3)cc1 | -0.248% |
| C[C@H](NC(=O)C[C@H]1C=C[C@@H](NC(=O)C2CCOCC2)[C@@H](CO)O1)c1ccccc1 | 0.456% |
| O=C(C[C@@H]1CC[C@H]2[C@@H](COC[C@@H](O)CN2S(=O)(=O)c2cccc(F)c2)O1)NCCCN1CCOCC1 | -0.0535% |
| CO[C@@H]1CN(C)C(=O)c2cc(NC(=O)NC3CCCC3)ccc2OC[C@H](C)NC[C@H]1C | 0.41% |
| C[C@@H]1CCCCO[C@H](CN(C)C(=O)Nc2cccc3ccccc23)[C@@H](C)CN([C@@H](C)CO)C(=O)c2cc(NC(=O)Nc3ccc(F)cc3)ccc2O1 | -0.01% |
| O=S(=O)(NC1CC1)c1ccc2c3c(cccc13)CC2 | 0.001% |
| C[C@@H]1CCCCO[C@@H](CN(C)S(=O)(=O)c2cn(C)cn2)[C@@H](C)CN([C@@H](C)CO)C(=O)c2cc(NC(=O)Nc3ccc(C(F)(F)F)cc3)ccc2O1 | -0.98% |
| O=C(C[C@H]1C=C[C@@H](NC(=O)Nc2cc(F)ccc2F)[C@@H](CO)O1)NCc1ccc2c(c1)OCO2 | 0.137% |
| Cc1ccccc1-c1ccc([C@H]2[C@@H](CO)N3C(=O)CN(C(=O)c4ccncc4)C[C@@H]23)cc1 | -0.015% |
| COc1ccc(N2C(=O)C3CCCN3C2c2cccs2)cc1 (stereo not drawn) | -0.124% |
| O=C(NC(Cc1ccc(O)cc1)C(=O)O)/C(=C/c1ccccc1)NC(=O)c1ccccc1 (stereo not drawn) | 0.249% |
| O=C([C@@H]1[C@@H](CO)[C@@H]2Cn3c(ccc(-c4cncnc4)c3=O)[C@@H]2N1C(=O)C1CCC1)N1CCCCC1 | 0.322% |
| O=C(c1ccc(F)cc1)N1CC(=O)N2[C@@H](CO)[C@H](c3ccc(C4=CCCC4)cc3)[C@@H]2C1 | 0.604% |
| O=C(NC1Cc2ccccc2C1)[C@H]1[C@H](CO)[C@H]2Cn3c(ccc(C4=CCCCC4)c3=O)[C@H]2N1CC1CC1 | 0.397% |

| SMILES | activation |
| --- | --- |
| CN1CCN(C(=O)C[C@@H]2CC[C@@H]3[C@H](COC[C@H](O)CN3CC3CCOCC3)O2)CC1 | 0.0745% |
| C[C@@H]1CN([C@H](C)CO)C(=O)c2cc(-c3ccccc3F)cnc2O[C@H]1CN(C)C(=O)CN(C)C | 3.17% |
| CCCNC(=O)N1CC(=O)N2[C@H](C1)[C@@H](c1ccc(C#Cc3ccccc3)cc1)[C@@H]2CO | -0.0025% |
| COc1ccc(NC(=O)N(C)C[C@H]2Oc3c(NC(=O)Nc4cccc5ccccc45)cccc3C(=O)N([C@@H](C)CO)C[C@H]2C)cc1 | -0.612% |
| CO[C@H]1CN(C)C(=O)c2cc(NC(=O)C3CC3)ccc2OC[C@@H](C)NC[C@H]1C | 0.168% |
| CCCC#Cc1ccc([C@H]2[C@H]3CN(C(=O)c4cccnc4)CC(=O)N3[C@H]2CO)cc1 | -0.0225% |
| Cc1ccccc1CN(C)C[C@H]1OCc2cn(nn2)CCCC(=O)N([C@@H](C)CO)C[C@H]1C | 0.238% |
| O=C1C(Cl)=C(Oc2ccccc2)C(=O)c2ccccc21 | 19.2% (active) |
| C[C@@H]1CCCCO[C@@H](CN(C)Cc2ccncc2)[C@@H](C)CN([C@H](C)CO)C(=O)c2cc(NS(=O)(=O)c3cccs3)ccc2O1 | 0.415% |
| C[C@@H]1CCCCO[C@@H](CN(C)S(=O)(=O)c2cn(C)cn2)[C@@H](C)CN([C@@H](C)CO)C(=O)c2cc(NC(=O)NC3CCCCC3)ccc2O1 | 0.153% |
| O=C([C@@H]1[C@@H](CO)[C@@H]2Cn3c(ccc(C4=CCCC4)c3=O)[C@H]1N2C(=O)c1ccncc1)N1CCCCC1 | 0.116% |
| COc1ccc2c3c(n(C)c2c1)[C@@H](CO)N(Cc1ccccc1F)CC31CCN(C(=O)C2CCOCC2)CC1 | -0.019% |
| CN(C)CCCNC(=O)C[C@@H]1C=C[C@H](NC(=O)c2ccccc2F)[C@H](CO)O1 | -0.107% |
| CCN1/C(=C\c2ccc3ccccc3[n+]2CC)Sc2cc(C)ccc21 | 415% (active) |
| C[C@@H]1CN([C@@H](C)CO)S(=O)(=O)c2ccc(Br)cc2O[C@@H]1CN(C)C(=O)CN(C)C | 0.922% |
| O=C(C[C@@H]1CC[C@@H](NC(=O)c2ccc3c(c2)OCO3)[C@H](CO)O1)NCc1ccc(F)cc1 | 0.149% |
| COc1ccc2c3c(n(C)c2c1)[C@H](CO)N(CC1CCOCC1)CC31CCN(C(C)=O)CC1 | 0.008% |
| C[C@@H]1CN([C@@H](C)CO)C(=O)CCCn2cc(nn2)CO[C@@H]1CN(C)S(=O)(=O)c1cccc(F)c1 | -0.223% |
| COc1ccc(NC(=O)Nc2ccc3c(c2)C(=O)N([C@@H](C)CO)C[C@@H](C)[C@@H](CN(C)C(=O)CCCN(C)C)OCCCC[C@@H](C)O3)cc1 | 0.0725% |
| Cc1noc(C)c1NC(=O)Nc1ccc2c(c1)C(=O)N([C@H](C)CO)C[C@@H](C)[C@H](CN(C)C(=O)Nc1cccc3ccccc13)OCCCC[C@@H](C)O2 | 0.305% |
